Experimental data: ChEMBL document CHEMBL4251754, “Identification of a Potent Tryptophan-Based TRPM8 Antagonist With in Vivo Analgesic Activity” (J Med Chem, 2018)
Activity calls are given as the source filed them. The rule behind the calls is not given here.

Legend:
[1] = biological target: T1, Transient receptor potential cation channel subfamily M member 8 (Rattus norvegicus, UniProt Q8R455); test: Antagonist activity at rat TRPM8 expressed in HEK293 cells assessed as reduction in menthol-induced calcium flux incubated for 60 mins by Fluo-4 NW-dye based fluorimetric assay; type: cell-based
Summary of the method: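 HEK293 cells stably expressing rat TRPM8, seeded 2 days ahead, loaded with Fluo-4 NW containing 2.5 mM probenecid; compounds in DMSO, 60 min at 37 °C in darkness. Four baseline cycles, 100 μM menthol stimulation, 15 further cycles read (ex 485/em 535 nm). Normalized to menthol + 10 μM AMTB coexposure; DMSO controls.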

Mus musculus [2] = test: Antinociceptive activity in sc dosed C57/BL6 mouse assessed as inhibition of oxaliplatin induced cold allodynia administered as single dose injected into plantar surface of right hind paw on day 7 post oxaliplatin treatment and measured after 15 to 30 mins by acetone drop method; type: functional, organism-based
Summary of the method: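 Male C57 mice, 5 weeks, ~30 g. Oxaliplatin 6 mg/kg given on days 1, 3 and 5, with saline and 5% mannitol i.p.; tested on day 7. Antagonist stock in DMSO, diluted in saline, 0.1–1 μg injected in 25 μL into the plantar surface of the right hind paw. Acetone drop test after ~30 min habituation; paw sampled twice (~5 min apart) and averaged.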

[3] = Drug metabolism in mouse serum assessed as (S)-2-(Dibenzylamino)-3-(1H-indol-3-yl)propanoic Acid formation after 15 to 60 mins by HPLC analysis; type: ADME, cell-free
Summary of the method: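 DMSO stock diluted 1:1000 in mouse serum (from retro-orbital blood) and stirred at 37 °C. Samples taken at 15, 30 and 60 min, extracted with dichloromethane, then analysed by C18 HPLC (0.1% TFA water/acetonitrile gradient, 220 nm) for parent and acid metabolite. Blank serum checked for interfering peaks; acetylsalicylic acid used to verify hydrolytic activity. Triplicate.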

[4] = Apparent permeability of the compound in 0.01 M phosphate buffer at pH 7.4 at 0.5 mM after 24 hrs by PAMPA; type: ADME
Summary of the method: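 Donor at 0.5 mM, diluted from 10 mM DMSO stock into 0.01 M phosphate buffer pH 7.4. Filter coated with 1% phosphatidylcholine in dodecane; acceptor is 5% DMSO in phosphate buffer. Incubated 24 h at room temperature with gentle shaking. Acceptor analysed by HPLC-UV at 220 nm against no-membrane references. Papp from Faller-modified Sugano equation; triplicate, with propranolol and furosemide as references.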

Mus musculus [5] = test: Antinociceptive activity in sc dosed C57Bl/6J mouse assessed as inhibition of icilin induced wet-dog shakes pretreated 30 mins before icillin addition and measured after 30 mins by wet-dog shakes assay; type: functional, organism-based
Summary of the method: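 Male C57 mice, 5 weeks, ~30 g, acclimatized 30 min on two consecutive days. Compound (1, 10, 30 mg/kg; DMSO stock diluted in saline) or vehicle given s.c. 30 min before icilin 10 mg/kg i.p. (in 20% DMSO/1% Tween 80 in water). Gabapentin 25 mg/kg s.c. given 60 min before icilin. Wet-dog shakes counted over 30 min. Mean ± SEM, n = 6; two-way ANOVA with Bonferroni test.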

[6] = Chemical stability of compound in phosphate buffer at pH 7.4 after 15 to 60 mins by HPLC analysis; type: physicochemical
Summary of the method: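 DMSO stock (10 mg/mL) diluted 1:100 in phosphate buffer and stirred at 37 °C. At 15, 30 and 60 min, extracted with dichloromethane (1:1), dried under nitrogen, reconstituted in methanol and filtered. Analysed by C18 HPLC with a 0.1% TFA water/acetonitrile gradient (5–90% B over 7 min), 0.5 mL/min, 220 nm detection. Triplicate.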

[7] = biological target: Transient receptor potential cation channel subfamily M member 8 (Rattus norvegicus) (UniProt Q8R455); test: Reversible antagonist activity at rat TRPM8 expressed in HEK293 cells at 100 nM assessed as reduction in menthol-induced channel currents measured after drug wash out by whole cell patch clamp method; type: cell-based
[8] = biological target: Transient receptor potential cation channel subfamily M member 8 (Rattus norvegicus) (UniProt Q8R455); test: (§1) Antagonist activity at rat TRPM8 expressed in HEK293 cells assessed as reduction in menthol-induced channel currents by whole cell patch clamp method; type: cell-based
Summary of the method: (§2)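 HEK293 cells grown in DMEM/10% FBS, plated on poly-L-lysine coverslips, transiently transfected 24 h later with rat TRPM8 cDNA (3.6 μg) plus EGFP marker (total cDNA 4 μg). Whole-cell recordings 24 h post-transfection on EGFP-positive cells, 3–5 MΩ pipettes. Extracellular solution (mM): 138 NaCl, 5.4 KCl, 2 CaCl2, 1 MgCl2, 10 glucose, 10 HEPES, pH 7.4. Currents evoked by 500 μM menthol, monitored at +80 and −80 mV.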

[9] = biological target: T1, Transient receptor potential cation channel subfamily M member 8; test: as §1; type: cell-based; summary of the method: as §2
Mus musculus [10] = test: Antinociceptive activity in C57Bl/6J mouse assessed as inhibition of icilin induced wet-dog shakes at 30 mg/kg, sc pretreated 30 mins before icillin addition and measured after 30 mins by wet-dog shakes assay; type: functional
Summary of the method: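 Male C57 mice, 5 weeks, ~30 g, acclimatized 30 min on two consecutive days. Compound (DMSO stock diluted in saline) given s.c. at 1, 10 or 30 mg/kg 30 min before icilin 10 mg/kg i.p. (20% DMSO/1% Tween 80). Wet-dog shakes counted over 30 min; mean ± SEM, n = 6; two-way ANOVA, Bonferroni.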

[11] = biological target: Transient receptor potential cation channel subfamily V member 1 (Mus musculus) (UniProt Q704Y3); test: Antagonist activity at mouse TRPV1 expressed in human SH-SY5Y cells assessed as inhibition of capsaicin induced calcium influx at 0.001 to 100 uM incubated for 60 mins by Fluo-4 NW-dye based fluorimetric assay; type: cell-based
Summary of the method: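 SH-SY5Y cells stably expressing mouse TRPV1, seeded 2 days before, loaded with Fluo-4 NW plus 2.5 mM probenecid; compounds in DMSO added, 60 min at 37 °C in darkness. Four baseline cycles, then 10 μM capsaicin, recorded 15 more cycles (ex 485/em 535 nm). Signal normalized to capsaicin + 10 μM ruthenium red coexposure.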

[12] = biological target: Transient receptor potential cation channel subfamily M member 8 (Rattus norvegicus) (UniProt Q8R455); test: Antagonist activity at rat TRPM8 expressed in HEK293 cells at 100 nM assessed as reduction in menthol-induced channel currents by whole cell patch clamp method; type: cell-based
Mus musculus [13] = test: Antinociceptive activity in C57Bl/6J mouse assessed as inhibition of icilin induced wet-dog shakes at 25 mg/kg, sc pretreated 1 hr before icillin addition and measured after 30 mins by wet-dog shakes assay; type: functional, organism-based
Summary of the method: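 Male C57 mice, 5 weeks, ~30 g, acclimatized 30 min on two consecutive days. Gabapentin in saline, 25 mg/kg s.c. 60 min before icilin (10 mg/kg i.p. in 20% DMSO/1% Tween 80). Wet-dog shakes counted over 30 min; mean ± SEM, n = 6; two-way ANOVA with Bonferroni.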

[14] = biological target: Transient receptor potential cation channel subfamily M member 8 (Rattus norvegicus) (UniProt Q8R455); test: Reversible antagonist activity at rat TRPM8 expressed in HEK293 cells at 500 nM assessed as reduction in menthol-induced channel currents measured after drug wash out by whole cell patch clamp method; type: cell-based
Summary of the method: (§3)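 HEK293 cells transiently transfected with rat TRPM8 cDNA plus EGFP marker, recorded 24 h later by whole-cell patch clamp on EGFP-positive cells (3–5 MΩ pipettes). Extracellular (mM): 138 NaCl, 5.4 KCl, 2 CaCl2, 1 MgCl2, 10 glucose, 10 HEPES, pH 7.4. Currents evoked by 500 μM menthol, read at +80 and −80 mV; compound added during menthol exposure.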

[15] = biological target: Transient receptor potential cation channel subfamily M member 8 (Rattus norvegicus) (UniProt Q8R455); test: Antagonist activity at rat TRPM8 expressed in HEK293 cells at 500 nM assessed as reduction in menthol-induced channel currents by whole cell patch clamp method; type: cell-based; summary of the method: as §3
[16] = biological target: Transient receptor potential cation channel subfamily M member 8 (Homo sapiens, UniProt Q7Z2W7); test: Antagonist activity at TRPM8 (unknown origin) assessed as reduction in menthol-induced calcium influx
Summary of the method: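 HEK293 cells stably expressing rat TRPM8, seeded 2 days ahead, loaded with Fluo-4 NW plus 2.5 mM probenecid. Compounds in DMSO preincubated 60 min at 37 °C in the dark. Four baseline cycles, then stimulation with 100 μM menthol and 15 further read cycles (ex 485, em 535 nm). Signal normalized to menthol + 10 μM AMTB coexposure. DMSO vehicle controls.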

T1 sequence (Q8R455 whole entry): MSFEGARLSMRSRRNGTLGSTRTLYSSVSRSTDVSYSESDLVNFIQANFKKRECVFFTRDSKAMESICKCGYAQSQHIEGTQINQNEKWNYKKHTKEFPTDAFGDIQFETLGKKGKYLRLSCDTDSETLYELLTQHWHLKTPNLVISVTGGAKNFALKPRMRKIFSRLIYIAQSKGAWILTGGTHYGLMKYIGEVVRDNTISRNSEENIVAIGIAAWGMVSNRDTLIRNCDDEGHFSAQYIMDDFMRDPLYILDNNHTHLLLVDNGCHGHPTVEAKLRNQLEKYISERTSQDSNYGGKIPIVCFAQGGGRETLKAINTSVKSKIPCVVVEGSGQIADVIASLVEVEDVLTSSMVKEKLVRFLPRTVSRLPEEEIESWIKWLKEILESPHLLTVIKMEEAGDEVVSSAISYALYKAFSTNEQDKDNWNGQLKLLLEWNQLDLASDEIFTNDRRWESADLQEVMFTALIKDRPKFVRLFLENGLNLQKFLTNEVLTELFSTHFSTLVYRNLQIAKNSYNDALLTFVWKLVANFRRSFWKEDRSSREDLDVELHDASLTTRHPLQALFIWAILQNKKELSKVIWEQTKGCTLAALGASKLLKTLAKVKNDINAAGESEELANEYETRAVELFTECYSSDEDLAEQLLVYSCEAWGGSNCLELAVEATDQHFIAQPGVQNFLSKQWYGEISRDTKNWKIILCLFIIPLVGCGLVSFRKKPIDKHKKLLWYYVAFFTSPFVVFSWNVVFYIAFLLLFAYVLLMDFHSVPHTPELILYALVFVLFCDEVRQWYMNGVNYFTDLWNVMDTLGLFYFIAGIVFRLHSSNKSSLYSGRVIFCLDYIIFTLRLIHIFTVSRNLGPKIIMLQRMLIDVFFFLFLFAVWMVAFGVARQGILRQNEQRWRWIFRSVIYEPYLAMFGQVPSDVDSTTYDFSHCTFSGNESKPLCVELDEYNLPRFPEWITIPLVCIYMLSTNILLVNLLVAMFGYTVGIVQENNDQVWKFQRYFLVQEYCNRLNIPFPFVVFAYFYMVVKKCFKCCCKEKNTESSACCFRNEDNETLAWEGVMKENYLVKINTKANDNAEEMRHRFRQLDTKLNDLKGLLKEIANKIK
Chain of Transient receptor potential cation channel subfamily M member 8 (Rattus norvegicus) (Q8R455 whole entry, looked up): as the sequence (Q8R455 whole entry) above
Chain of Transient receptor potential cation channel subfamily V member 1 (Mus musculus) (Q704Y3 whole entry): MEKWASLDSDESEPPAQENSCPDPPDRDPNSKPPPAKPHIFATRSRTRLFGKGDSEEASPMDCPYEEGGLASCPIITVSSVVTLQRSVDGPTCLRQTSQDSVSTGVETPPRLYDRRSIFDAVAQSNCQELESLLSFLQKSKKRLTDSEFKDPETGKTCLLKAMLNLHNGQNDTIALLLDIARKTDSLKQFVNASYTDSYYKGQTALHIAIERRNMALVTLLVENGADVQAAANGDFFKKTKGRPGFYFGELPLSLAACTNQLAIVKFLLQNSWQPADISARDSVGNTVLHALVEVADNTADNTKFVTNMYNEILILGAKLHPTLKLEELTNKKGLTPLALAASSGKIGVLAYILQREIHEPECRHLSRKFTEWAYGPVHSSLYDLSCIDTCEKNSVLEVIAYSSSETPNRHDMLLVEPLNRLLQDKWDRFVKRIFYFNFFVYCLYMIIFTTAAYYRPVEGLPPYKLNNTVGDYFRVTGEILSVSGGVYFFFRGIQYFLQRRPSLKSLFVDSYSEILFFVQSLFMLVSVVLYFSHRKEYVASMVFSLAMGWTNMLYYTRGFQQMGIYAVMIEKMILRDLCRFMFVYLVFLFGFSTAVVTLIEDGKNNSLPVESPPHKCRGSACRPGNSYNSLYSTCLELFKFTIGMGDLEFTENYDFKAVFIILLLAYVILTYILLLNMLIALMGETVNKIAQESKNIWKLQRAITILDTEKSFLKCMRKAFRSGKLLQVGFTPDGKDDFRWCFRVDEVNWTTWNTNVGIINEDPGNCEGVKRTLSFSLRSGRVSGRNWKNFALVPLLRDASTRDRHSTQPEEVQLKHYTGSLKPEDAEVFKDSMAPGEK
Chain of Transient receptor potential cation channel subfamily M member 8 (Homo sapiens, UniProt Q7Z2W7) (Q7Z2W7 whole entry): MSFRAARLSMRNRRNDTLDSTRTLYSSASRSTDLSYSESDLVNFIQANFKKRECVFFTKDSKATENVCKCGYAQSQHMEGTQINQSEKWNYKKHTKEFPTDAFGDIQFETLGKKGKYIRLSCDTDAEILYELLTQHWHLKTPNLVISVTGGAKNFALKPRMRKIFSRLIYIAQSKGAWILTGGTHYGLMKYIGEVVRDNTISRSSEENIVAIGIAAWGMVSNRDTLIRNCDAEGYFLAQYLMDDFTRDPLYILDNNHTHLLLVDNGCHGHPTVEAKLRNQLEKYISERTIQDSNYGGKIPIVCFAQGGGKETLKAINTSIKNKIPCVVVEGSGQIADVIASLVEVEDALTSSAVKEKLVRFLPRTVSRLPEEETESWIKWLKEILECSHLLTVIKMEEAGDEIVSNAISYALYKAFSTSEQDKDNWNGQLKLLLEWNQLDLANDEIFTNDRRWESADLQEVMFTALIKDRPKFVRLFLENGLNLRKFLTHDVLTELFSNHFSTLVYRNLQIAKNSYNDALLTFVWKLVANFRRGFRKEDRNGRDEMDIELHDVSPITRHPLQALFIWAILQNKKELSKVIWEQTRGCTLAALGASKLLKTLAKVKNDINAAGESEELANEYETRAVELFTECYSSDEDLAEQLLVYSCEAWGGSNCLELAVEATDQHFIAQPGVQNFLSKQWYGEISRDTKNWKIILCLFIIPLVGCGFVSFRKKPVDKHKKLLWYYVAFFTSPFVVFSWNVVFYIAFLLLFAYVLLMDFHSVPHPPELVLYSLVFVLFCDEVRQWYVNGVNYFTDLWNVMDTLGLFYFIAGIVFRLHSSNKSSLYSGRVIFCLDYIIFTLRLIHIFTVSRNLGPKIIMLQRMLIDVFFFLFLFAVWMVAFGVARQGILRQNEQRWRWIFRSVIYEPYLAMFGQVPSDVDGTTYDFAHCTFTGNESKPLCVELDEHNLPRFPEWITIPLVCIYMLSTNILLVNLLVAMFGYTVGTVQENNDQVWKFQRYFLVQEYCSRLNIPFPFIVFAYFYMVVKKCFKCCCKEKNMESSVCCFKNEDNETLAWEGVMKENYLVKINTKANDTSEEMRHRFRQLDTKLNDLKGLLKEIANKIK

O=[N+]([O-])c1ccc(Sc2[nH]c3ccccc3c2CCN(Cc2ccccc2)Cc2ccccc2)c([N+](=O)[O-])c1
IC50 [1]: 2200 nM

COC(=O)[C@H](Cc1c[nH]c2ccccc12)N(Cc1ccccc1)Cc1ccccc1
inhibition (Mus musculus [2]): Dose-dependent effect
Drug metabolism [3]: Metabolite_Detected
Papp at 24 h, 500 µM [4]: 0.97 ×10⁻⁶ cm/s
inhibition (Mus musculus [5]): Dose-dependent effect
Stability [6]: Stable
inhibition [7]: Active
inhibition [8]: Dose-dependent effect
IC50 [9]: 0.2 nM
inhibition in vivo at 30 mg/kg (Mus musculus [10]): 63%
inhibition [11]: inactive
inhibition [12]: Active
IC50 [1]: 40 nM

c1ccc(COc2ccc3[nH]cc(CCN(Cc4ccccc4)Cc4ccccc4)c3c2)cc1
IC50 [1]: 1900 nM

O=[N+]([O-])c1ccc(CN(CCc2c[nH]c3ccccc23)Cc2ccccc2)cc1
IC50 [1]: 3000 nM

NCC1(CC(=O)O)CCCCC1
inhibition (Mus musculus [13]): Active

c1ccc(CN(CCc2c[nH]c3ccccc23)Cc2ccccc2)cc1
IC50 [1]: 3200 nM

COC(=O)[C@@H](Cc1c[nH]c2ccccc12)N(Cc1ccccc1)Cc1ccccc1
IC50 [9]: 865 nM

O=C(O)[C@H](Cc1c[nH]c2ccccc12)N(Cc1ccccc1)Cc1ccccc1
Papp at 24 h, 500 µM [4]: 3.17 ×10⁻⁶ cm/s
IC50 [1]: 8200 nM

c1cc2c3c(cccc3c1)CN(CCc1c[nH]c3ccccc13)C2
IC50 [1]: 11800 nM

O=C(O)c1ccc(CN2CCc3c([nH]c4ccccc34)C2c2ccccc2)cc1 (racemic)
IC50 [1]: > 100000 nM

O=[N+]([O-])c1ccc(CN2CCc3c([nH]c4ccccc34)C2c2ccccc2)cc1 (racemic)
IC50 [1]: 3300 nM

c1ccc(CN(CCc2c[nH]c3ccccc23)CC2CCCCC2)cc1
inhibition [14]: Active
inhibition [15]: Active
inhibition [8]: Dose-dependent effect
IC50 [9]: 3.5 nM
inhibition [11]: inactive
IC50 [1]: 600 nM

O=C(CN1CCc2c([nH]c3ccccc23)C1c1ccccc1)c1ccccc1 (racemic)
IC50 [1]: 1600 nM

Cn1cc(CCN(Cc2ccccc2)Cc2ccccc2)c2ccccc21
IC50 [1]: 3300 nM

CC(C)(C)c1ccc(NC(=O)N2CCN(c3ncccc3Cl)CC2)cc1
IC50 [16]: 475 nM

Cc1cccc(COc2ccccc2C(=O)N(CCCN)Cc2cccs2)c1
IC50 [1]: 6500 nM
